# In the library only some 4.2% were active in any assay of this set; here they are far more common.
# AI-2 QS modul: Vibrio harveyi AI-2 quorum sensing modulators, primary screen, JMH597 strain, luminescence/OD600 ratio. Vibrio harveyi JMH597 AI-2 luminescence/OD600 ratio, 9 h; stronger effect = lower value; strain lacks LuxN and CqsS sensors; 0 = neutral-control median. activity change, % at 7.5 µM. 300,000 tested, 0.4% active; in the data active = activity change below about -75%, passing the limit was not always enough;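 also: luminescence divided by OD600 gain over 9 h not by final OD600 alone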
# KCNQ1 block: inhibitors of human KCNQ1 channel, primary screen, cell-based, thallium flux, high-throughput. Potassium voltage-gated channel subfamily KQT member 1 (Homo sapiens), P51787. CHO-K1 KCNQ1, FluxOR thallium flux fluorescence; stronger effect = higher value. B-score at 10 µM. 310,000 tested, 1.3% active. AID 2642, 2010;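 active = compounds whose thallium flux B-score, printed positive for inhibition, exceeds three library SD while starting fluorescence stays within three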;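 also: channel opened by potassium depolarization with thallium stimulus after 20 min compound exposure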
# Target sequence (P51787 whole entry, looked up): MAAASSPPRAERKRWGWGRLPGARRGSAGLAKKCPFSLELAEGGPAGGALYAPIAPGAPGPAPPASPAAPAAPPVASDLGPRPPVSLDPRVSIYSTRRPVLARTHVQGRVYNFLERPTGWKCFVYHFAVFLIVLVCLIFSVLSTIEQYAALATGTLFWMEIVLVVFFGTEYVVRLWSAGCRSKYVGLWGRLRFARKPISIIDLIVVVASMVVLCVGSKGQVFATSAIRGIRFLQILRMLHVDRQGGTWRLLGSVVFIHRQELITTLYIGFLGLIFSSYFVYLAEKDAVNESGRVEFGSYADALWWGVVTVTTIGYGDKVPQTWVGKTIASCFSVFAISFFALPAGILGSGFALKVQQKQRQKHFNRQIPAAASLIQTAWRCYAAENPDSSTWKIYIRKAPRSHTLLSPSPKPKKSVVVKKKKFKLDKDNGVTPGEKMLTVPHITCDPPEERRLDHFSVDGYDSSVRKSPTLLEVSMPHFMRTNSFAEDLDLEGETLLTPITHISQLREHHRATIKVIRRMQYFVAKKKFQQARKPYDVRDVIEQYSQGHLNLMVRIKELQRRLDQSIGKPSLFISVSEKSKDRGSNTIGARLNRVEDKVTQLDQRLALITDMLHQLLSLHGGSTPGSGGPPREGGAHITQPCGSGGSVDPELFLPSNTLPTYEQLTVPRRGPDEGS
# KCC2 mod: KCC2 cotransporter modulators, thallium flux, primary screen, cell-based, HEK293 KCC2, FluoZin-2 fluorescence, MLSMR; Solute carrier family 12 member 5 (Homo sapiens), Q9H2X9; KCC2 cells, thallium flux FluoZin-2 fluorescence; B-score of Tl+ flux slope (higher = more flux/activation; lower = inhibition) at 10 µM; 190,000 tested, 2.2% active;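 active = thallium flux slope and its plate-corrected score both differing from the plate sample mean at a set confidence after two filtering rounds, in either direction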;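 also: slope of fluorescence scaled to starting intensity during 10 to 20 s after thallium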
# hERG protect: hERG rescue from dofetilide block, primary screen, cell-based, CHO-hERG, FluxOR thallium flux, dofetilide IC70. Voltage-gated inwardly rectifying potassium channel KCNH2 (Homo sapiens), Q12809. dofetilide IC70 present. activation (rescue from dofetilide block), less the hit threshold, % at 10 µM. 310,000 tested, 0.51% active. AID 1511, 2009;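 active = activation above the mean of controls blocked by dofetilide plus 5 SD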;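 also: thallium influx through hERG after potassium depolarization seen as dye fluorescence rise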
# KCNQ1 act: potentiators or activators of KCNQ1 channel, primary screen, cell-based, thallium flux, high-throughput | Potassium voltage-gated channel subfamily KQT member 1 (Homo sapiens), P51787 | 310,000 tested, 0.35% active | B-score at 10 µM | CHO-K1 KCNQ1, thallium flux FluxOR fluorescence; stronger effect = higher value;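 active = fluorescence ratio B-score, a plate-corrected score, at least three library SD, with initial intensity B-score within 5 SD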
#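 assay system = KCNQ1-transfected CHO-K1 cells | medium = assay buffer with matched DMSO | probe or stimulus = depolarizing K+/Tl+ stimulus, K2SO4 and Tl2SO4 each 12.5 mM in 5x stock | dosing = single dose | incubation = dye 90 min, compound 20 min, room temperature | detection = kinetic FluxOR fluorescence, 10 s baseline plus 110 s post-stimulus | evaluation = ratio B score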
# Mot1-301 SUMO: yeast Mot1-301 growth rescue at high temperature, primary screen, SUMOylation pathway inhibitor project, S. cerevisiae, ATP luminescence, 38.5C. growth rescue, % at 18.8 µM. AID 2716, 2010. S. cerevisiae Mot1-301 growth rescue; percent above DMSO median, 100 means doubled. 320,000 tested, 1% active;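 active = every valid replicate shows activation above 250% relative to neutral control wells; inactive = the rest, any valid replicate at or below 250%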;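 also: OY570 slx delta 5 strain wells were the positive control but not used for scaling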
# The depositor's hits bear a star; i = inactive; ? = inconclusive; / = no result shown.
SMILES,AI-2 QS modul,KCNQ1 block,KCC2 mod,hERG protect,KCNQ1 act,Mot1-301 SUMO
O=C(CSc1nnc(CNc2ccc(F)cc2)o1)N1CCN(C(=O)c2ccco2)CC1,30,i,-0.63,-1,i,-7
O=C(O)CCCNc1c(C(=O)Nc2ccc(Cl)cc2)cc([N+](=O)[O-])cc1[N+](=O)[O-],28,i,-1.9,-10,i,-11
COc1ccc(/C=C/C(=O)NC(=S)NNC(=O)c2ccco2)cc1OC,4,i,/,-15,i,/
CCOc1ccc(C(=O)Nc2ccccc2C(=O)O)cc1,-10,i,-0.43,7.5*,i,1
O=C(C1CCN(S(=O)(=O)c2cnc[nH]2)CC1)N(CCc1ccccc1)Cc1ccccc1,31,i,-0.003,-1,i,417*
C[C@@H]1CN(Cc2nc(-c3cnccn3)no2)C[C@H](C)O1,21,i,0.95,7.4*,i,90
C=CCSC(=C(C#N)C#N)c1cc2c([nH]1)CCCC2,-9,8*,-2.3,-14,i,13
Cc1ccc(C)c(N2CCN(C(=S)NC3CCCCC3)CC2)c1,20,i,1,-3,i,-11
N#Cc1c(-c2ccccc2Cl)c2c([nH]c1=O)-c1ccccc1OC2,19,i,-0.36,-7,i,3
CC(C)(C)c1ccc(C(=O)NNC(=O)c2cccc(Br)c2)cc1,17,i,0.013,-5,i,-5
CCOC(=O)c1c(NC(=O)CSc2nnc(-c3ccccc3)o2)sc(C(C)=O)c1C,3,i,-1.5,-8,i,0
CCOC(=O)c1cc(NC(=O)Cc2ccc(S(=O)(=O)N3CCOCC3)s2)cc(C(=O)OCC)c1,15,7*,/,-16,i,6
Cc1ccc2cc(CN(C(=O)c3ccncc3)C(C)C)c(=O)[nH]c2c1,20,i,/,-8,i,306*
O=C(NCCc1cccnc1)c1cc(COc2ccc(F)cc2F)on1,-76*,i,/,-7,i,18
O=C(CN1CCCc2ccccc21)N/N=C/c1c(O)ccc2ccccc12,10,7*,-0.48,-5,i,-1
O=C1NC(=O)/C(=C/c2cccc3ccccc23)S1,72,6*,/,-4,i,21
Cc1cccc(-n2nc(C(=O)c3ccco3)cc(-c3nc4ccccc4[nH]3)c2=N)c1,16,10*,-1.6,-23,i,-18
CCN(CC)CCNC(=O)c1ccc(NC(=O)/C=C/c2ccc3ccccc3n2)cc1,16,i,/,-15,i,-5
OC(c1ccc(F)cc1)(C1CCCCC1)C(CN1CCOCC1)c1ccccc1 (stereo not drawn),37,8*,/,-7,i,64
CCC(CC)c1nnc(NC(=O)c2cc(-c3ccccc3)nc3ccccc23)s1,21,i,0.64,-8,i,-10
Cc1ccc(-c2nn(-c3ccccc3)cc2/C=N/NC(=O)c2ccncc2)o1,13,i,-0.9,-10,i,5
COc1ccccc1OCC(=O)N/N=C/C=C/c1ccc([N+](=O)[O-])o1,-94*,i,-0.57,-5,i,11
Cc1ccc(C)c(C(=O)Nc2ccncc2)c1,13,i,/,-1,i,-5
Cc1ccc(-n2ncc3c(SCc4ccccc4)ncnc32)cc1,8,i,22*,8.6*,i,-2
O=C(c1ccc(N2CCCS2(=O)=O)cc1)N1CCN(c2ccc(F)cc2)CC1,27,i,/,-9,i,-5
SMILES,AI-2 QS modul,KCNQ1 block,KCC2 mod,hERG protect,KCNQ1 act,Mot1-301 SUMO
Cc1noc(C)c1C(=O)NCCc1c(C)[nH]c2ccccc12,13,i,/,-5,i,296*
CN(C)Cc1c(O)ccc2c1O/C(=C\C=C\c1ccccc1)C2=O,5,9*,i,-28,i,1
CCN(C(=O)CN1CCCCC1)c1c(N)n(Cc2ccccc2)c(=O)[nH]c1=O,/,/,/,/,/,11
O=C(CN1C(=O)c2ccccc2C1=O)Nc1cccc(O)c1,?,i,/,-11,i,6
COc1cccc(/C=N\NC(=O)Cn2nnc3ccccc32)c1O,-29,i,0.15,-9,i,5
COc1ccc2cc(C(=O)N/N=C/c3sc4ccccc4c3O)ccc2c1,21,9*,i,-14,i,-17
O=C1[C@H]2[C@@H](c3ccc(F)cc3)N3C(=O)N(c4cccc(Cl)c4)C(=O)[C@@]3(Cc3ccc(Cl)cc3)[C@H]2C(=O)N1C1CCCCC1,16,i,/,-8,i,-4
O=C(NC(=S)N1CCOCC1)c1cc2ccccc2o1,21,i,-0.00059,-15,i,3
CS(=O)(=O)N(CC(=O)Nc1cccc([N+](=O)[O-])c1)c1ccccc1,16,i,-0.14,-10,i,-22
Oc1ccc(N2CCN(c3nc(-c4cccs4)nc4ccccc34)CC2)cc1,26,i,/,-12,i,-16
COc1ccc(N(C(=O)CNC(=O)c2ccco2)C(C(=O)NCC2CCCO2)c2ccccc2)cc1 (stereo not drawn),43,i,/,-5,i,-5
CC1(C)Cc2cccc(Oc3cc(NN4CCCCC4)c([N+](=O)[O-])cc3[N+](=O)[O-])c2O1,27,6*,/,-7,i,-9
CCOC(=O)N/N=C\c1ccc([N+](=O)[O-])o1,-89*,i,1.5,-7,i,20
c1ccc(Cn2ncc3c(N4CCCCC4)ncnc32)cc1,7,i,-4.1*,-6,i,4
O=C(Nc1cccc(Cl)c1)Nc1nc(-c2ccccc2)cs1,12,i,-0.053,-6,i,-11
CCCCCC(=O)NC(NC(=S)NC1CCS(=O)(=O)C1)C(Cl)(Cl)Cl (stereo not drawn),-8,i,-0.14,5.6*,i,3
c1ccc2c(NCCc3c[nH]c4ccccc34)c3ccccc3nc2c1,57,7*,/,-17,i,-12
Cc1ccc(CCC2C3=C(CCCC3=O)OC3=C2C(=O)CCC3)cc1,17,i,-2.7,-3,i,-13
Cc1cccc(OCc2nc(-c3ccc(Br)o3)no2)c1,-78*,i,-0.18,-7,i,18
Cc1ccc(C2CC(c3ccccc3)=NN2C(=S)Nc2ccccc2)o1 (stereo not drawn),8,6*,0.16,-10,i,/
